Hits are enriched below; roughly 2.3% of the tested compounds scored in any of these assays.
TRPC6 inhibitor – inhibitors of mouse TRPC6 channel; HEK293-TRPC6, membrane potential dye, ACh-evoked depolarization; hits give low values; AID 2553; 310,000 compounds, 1.1% hits; B-score at 10 µM; Q61143;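 active = B-score under library mean minus 3 SD, initial fluorescence not abnormally high, positive integrated signal ratio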;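 also: B-score derived from integrated fluorescence ratio over the kinetic read; more negative B-score means stronger inhibition of depolarization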
TRPC4 agonist – TRPC4 (mouse) channel activation; Q9QUQ5; HEK293 TRPC4beta/mu-opioid, Fluo4 calcium fluorescence; hits give high values; B-score at 10 µM; 310,000 compounds, 0.49% hits;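 active = B-score above 5 SD of library B-scores, and initial fluorescence ratio not above library mean plus 5 SD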;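 also: positive B-score marks a calcium rise read as TRPC4 activation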
Target sequence (Q9QUQ5 whole entry, looked up): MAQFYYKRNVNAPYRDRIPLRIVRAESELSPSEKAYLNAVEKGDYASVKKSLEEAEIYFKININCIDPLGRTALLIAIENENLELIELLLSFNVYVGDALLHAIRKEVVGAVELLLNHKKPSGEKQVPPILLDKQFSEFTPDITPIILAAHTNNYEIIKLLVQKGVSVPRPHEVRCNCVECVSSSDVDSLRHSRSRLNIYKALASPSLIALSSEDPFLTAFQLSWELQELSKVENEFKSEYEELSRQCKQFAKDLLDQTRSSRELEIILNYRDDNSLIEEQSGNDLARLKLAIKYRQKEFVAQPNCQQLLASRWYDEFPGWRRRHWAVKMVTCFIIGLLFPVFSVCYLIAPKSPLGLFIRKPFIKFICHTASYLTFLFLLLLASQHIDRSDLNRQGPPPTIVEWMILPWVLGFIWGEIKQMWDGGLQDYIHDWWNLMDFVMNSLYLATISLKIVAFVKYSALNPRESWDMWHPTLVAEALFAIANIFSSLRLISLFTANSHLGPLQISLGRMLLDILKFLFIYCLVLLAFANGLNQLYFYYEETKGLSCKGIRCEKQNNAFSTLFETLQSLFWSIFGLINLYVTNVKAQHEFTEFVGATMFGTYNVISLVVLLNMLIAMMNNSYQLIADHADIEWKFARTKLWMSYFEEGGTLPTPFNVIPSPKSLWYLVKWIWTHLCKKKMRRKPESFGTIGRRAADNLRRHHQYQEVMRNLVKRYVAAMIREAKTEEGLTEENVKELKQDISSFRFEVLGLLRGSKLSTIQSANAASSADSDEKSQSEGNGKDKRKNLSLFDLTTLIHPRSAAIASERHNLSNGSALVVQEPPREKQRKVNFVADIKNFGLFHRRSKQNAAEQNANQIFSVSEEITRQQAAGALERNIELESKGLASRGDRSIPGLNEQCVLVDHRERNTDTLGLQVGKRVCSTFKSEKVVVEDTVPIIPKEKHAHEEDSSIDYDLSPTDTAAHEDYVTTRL
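Assay system: HEK293 stable line with TRPC4beta plus mu-opioid receptor; schedule: 45 min room-temperature Fluo4 loading, 110 s read; technique: kinetic Fluo4 calcium fluorescence; evaluation: integrated baseline-normalised fluorescence ratio, converted to per-well B score; controls: buffer (low) and maximal DAMGO (high)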
TRPC4 potent – TRPC4 (mouse) allosteric potentiation; B-score at 10 µM; 310,000 compounds, 0.42% hits; HEK293 TRPC4beta/mu-opioid, DAMGO EC20, Fluo-4 Ca2+ flux; hits give high values;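 active = B-score of calcium response area above 5 SD of library B-scores, with initial fluorescence ratio within 5 SD of library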
TRPC6 activator – activates the mouse TRPC6 cation channel; Q61143; HEK293-TRPC6 membrane potential dye fluorescence; hits give high values; B-score at 10 µM; 310,000 compounds, 0.13% hits; AID 2550;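 active = B-score of the integrated fluorescence ratio above library mean plus 3 SD, and starting fluorescence ratio within library mean plus 5 SD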;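 also: higher score means more depolarization so channel activation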
TRPC4 block – TRPC4 (mouse) channel inhibition. Q9QUQ5. HEK293 TRPC4beta/mu-opioid, DAMGO-evoked Fluo4 calcium flux; hits give low values. B-score at 10 µM. 300,000 compounds, 0.39% hits. AID 2247;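 active = B-score over 3 SD under the library average, no early fluorescence shift, positive overall ratio signal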
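Assay system – HEK293 line stably carrying TRPC4beta and mu-opioid receptor · Doses – single dose · Detection – Fluo4 calcium-dye fluorescence, kinetic read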
Large screens that a line does not name were inactive.

CCNc1cc2n(c(=O)n1)CCc1cc(OC)c(OC)cc1-2	none
O=C1C(Cl)=C(Nc2ccccc2)C(=O)c2ccccc21	none
Cc1ccc(S(=O)(=O)N2CCc3c2cc([N+](=O)[O-])cc3[N+](=O)[O-])cc1	none
O=C(CCSc1nc2ccccc2o1)Nc1ccccc1	none
Cc1ccc(-c2nnc(SCC(=O)NNC(=O)COc3cccc(C)c3)n2C)cc1	none
CCOC(=O)C1CCN(C(=O)CCNS(=O)(=O)c2ccc3c(c2)CCN3C(=O)CC)CC1	none
Cc1nn2c(N3CCN(C)CC3)c3c(nc2c1-c1ccccc1)CCCC3	TRPC4 potent 28
CNC(=S)NNC(=O)c1cccn(Cc2cccc(Cl)c2)c1=O	TRPC4 potent 13
Cc1cc(C)nc(/N=C(\N)Nc2ccccc2-c2ccccc2)n1	TRPC4 block -6
CCCCc1nc2ccccc2c(NC(=O)CNC(C)(C)C)c1CCC	none
Cc1ccc(Nc2nc3ccccc3[nH]2)nc1	TRPC4 agonist 108
N=c1c(C(=O)NC2CCCCC2)cc2c(=O)n3ccccc3nc2n1Cc1ccco1	none
O=[N+]([O-])c1ccc(CN2CCN(Cc3c[nH]c4ccccc34)CC2)cc1	TRPC4 block -6
CCN(CC)CCN(C(=O)CN1C(=O)c2ccccc2C1=O)c1nc2cc3c(cc2s1)OCO3	TRPC6 inhibitor -8.7
O=C(CSc1n[nH]c(=O)[nH]c1=O)NC1CC1	none
CCCCN(C)C(=O)Cn1ncc2c3ccccc3n(CCC)c2c1=O	TRPC4 potent 21
O=C(Nc1ncc(Br)s1)C(Cc1ccccc1)n1cccc1 (stereo not given)	TRPC4 potent 36
CCn1c(SCC(=O)c2cc(C)n(CC3CCCO3)c2C)nc2ccccc21 (stereo not given)	TRPC4 agonist 200, TRPC4 block -7
Cc1sc2nc(CN3CCCC3)nc(NCc3ccncc3)c2c1C	none
CC(=O)c1ccc(N2CCN(C(=O)c3ccc(Cn4c(=S)[nH]c5ccc(N6CCOCC6)cc5c4=O)cc3)CC2)cc1	TRPC4 potent 14
O=C1c2ccccc2C2(c3ccccc3)N1CCN2C(=O)C(Cl)(Cl)Cl (stereo not given)	none
COCCN(CCOC)C(=O)c1cc2sc3ccccc3c2s1	TRPC4 potent 13
O=C(COC(=O)c1ccccc1C(=O)c1ccc(Cl)cc1)NCCc1ccccc1	TRPC4 potent 14
CCOC(=O)c1sc(N2C(=O)C(O)=C(C(=O)c3ccco3)C2c2ccc([N+](=O)[O-])cc2)nc1C (stereo not given)	none
CCOC(=O)c1cc(C)[nH]c1C	none
COc1ccc([N+](=O)[O-])cc1N(CC(=O)N1CCN(Cc2ccccc2)CC1)S(C)(=O)=O	none
O=C(CCCSc1nc2ccccc2[nH]1)NCc1ccccc1Cl	TRPC4 block -8
CN(Cc1ccccc1)C(=O)CSc1nnc(-c2ccco2)n1-c1ccccc1	TRPC4 block -7
Cc1nnsc1C(=O)Nc1ccc(S(=O)(=O)N2CCCC(C)C2)cc1 (stereo not given)	none
Cc1ccc(S(=O)(=O)Nc2cccc(C(=O)NCC(c3ccco3)N3CCCCC3)c2)cc1F (stereo not given)	TRPC4 block -9
O=[N+]([O-])c1ccc(/C=N/Nc2nc(N3CCCCC3)nc(N3CCCCC3)n2)o1	TRPC4 potent 22
COc1ccccc1NC(=O)NNC(=O)CCc1ccccc1	none
CC(C)CCn1c2ccccc2c2cc(CC(N)=O)ccc21	none
Cc1cccc(N/N=C(\C(N)=O)C2=NC(C)(C)Cc3ccccc32)c1	TRPC4 potent 14
Cc1cc(OCCCCCNCCO)cc(C)c1Cl	none
COc1ccc(-n2nc3c(c2NC(=O)c2ccc4c(c2)OCO4)CS(=O)(=O)C3)cc1	none
CN(C)CCCN(C(=O)CCc1ccccc1)c1nc2ccc(Br)cc2s1	none
CN(C)CCCNc1ncnc2c1cnn2-c1ccccc1	TRPC4 potent 25
O=C(NC1CCCN(Cc2ccc(Cl)cc2)C1)c1ccnc(Cl)c1 (stereo not given)	none
O=C(COc1ccc(F)cc1)c1c(O)cc(O)cc1O	TRPC4 block -6
O=C(CC1C(=O)NCCN1CC1CCCCC1)NCCc1ccc(F)cc1 (stereo not given)	TRPC4 agonist 51
Cc1c(C(=O)Nc2ccccc2)c2ccc(C(F)(F)F)cc2n1O	none
CCOC(=O)N1CCN(C(=O)c2cc3cc(F)ccc3[nH]2)CC1	none
Cc1cc(C)nc(NNS(=O)(=O)c2ccc(F)c(Cl)c2)n1	TRPC4 potent 17
CN1CCN(CC(O)COc2ccc(Cl)cc2)CC1 (stereo not given)	none
O=S(=O)(O)c1ccc(N2N=C(c3ccccc3)CC2c2ccccc2)cc1 (stereo not given)	none
NC1=NC[C@H](Cc2ccc(O)cc2)N1CC1CCCCC1	TRPC4 agonist 76
N#CCSc1ccc2nc(-c3ccccc3)cn2n1	none
CCC(C)(C)NC(=O)CN(Cc1ccc(OC)cc1)C(=O)CCC(=O)Nc1nccs1	none
O=C(Cc1nc2ccccc2[nH]1)c1ccc(Br)cc1	TRPC4 agonist 72
CC(C)C[C@@H](COc1ccccc1)N1CCN(Cc2ccccc2)CCC1=O	TRPC4 agonist 52
O=C(/C=C/c1cccs1)NC(=S)NNC(=O)c1ccccc1O	TRPC4 agonist 47
COc1ccc(-n2c(O)c(/C=N/NS(=O)(=O)c3ccc(C)c([N+](=O)[O-])c3)c3ccccc3c2=O)cc1OC	TRPC4 agonist 56
Cc1cc(S(=O)(=O)N2CCC(N3CCCCC3)CC2)ccc1-n1cnnn1	TRPC4 potent 33
Cc1cc(N(CCO)CCO)ccc1C(c1ccc(N(CCO)CCO)cc1C)c1ccccc1Cl	TRPC4 potent 11
CCCN(CCC)CCCNC(=O)c1cc2c(=O)[nH]c3ccccc3c2s1	TRPC4 agonist 80
O=C(Nc1ccc2c(c1)CCC2)c1ccc(Cl)nc1	TRPC4 block -6
Cc1ccc(C(=O)C(C)OC(=O)CN2C(=O)NC3(CCCC3)C2=O)cc1C (stereo not given)	none
CCCCOc1c(Cl)cc(CNC(C)(C)CO)cc1OCC	none
N=c1c(C(=O)NC2CCCCC2)cc2c(=O)n3ccccc3nc2n1CCc1ccccc1	TRPC6 inhibitor -4.99
N#C/C(N)=C(/C#N)N=Cc1cccc(Cl)c1	TRPC4 potent 11

High-throughput results deposited in PubChem by Johns Hopkins Ion Channel Center.
